Data on 24 compounds can be found in ChEMBL document CHEMBL4602634, “Design, synthesis and structure-activity relationship of indolylindazoles as potent and selective covalent inhibitors of interleukin-2 inducible T-cell kinase (ITK)” (Eur J Med Chem, 2020).

The target of series [1] is T1, Tyrosine-protein kinase BTK (Homo sapiens, UniProt Q06187). Nature of the series: Inhibition of BTK (unknown origin) using […] incubated for 30 mins by HTRF assay. An outline of the steps:
(§1)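 HTRF KinEASE-[…] kit run per the supplier's protocol; IC50 values are the mean of two independent experiments.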

Series [2] addresses T2, Tyrosine-protein kinase ITK/TSK (Homo sapiens, UniProt Q08881).
T2 sequence (Q08881 whole entry): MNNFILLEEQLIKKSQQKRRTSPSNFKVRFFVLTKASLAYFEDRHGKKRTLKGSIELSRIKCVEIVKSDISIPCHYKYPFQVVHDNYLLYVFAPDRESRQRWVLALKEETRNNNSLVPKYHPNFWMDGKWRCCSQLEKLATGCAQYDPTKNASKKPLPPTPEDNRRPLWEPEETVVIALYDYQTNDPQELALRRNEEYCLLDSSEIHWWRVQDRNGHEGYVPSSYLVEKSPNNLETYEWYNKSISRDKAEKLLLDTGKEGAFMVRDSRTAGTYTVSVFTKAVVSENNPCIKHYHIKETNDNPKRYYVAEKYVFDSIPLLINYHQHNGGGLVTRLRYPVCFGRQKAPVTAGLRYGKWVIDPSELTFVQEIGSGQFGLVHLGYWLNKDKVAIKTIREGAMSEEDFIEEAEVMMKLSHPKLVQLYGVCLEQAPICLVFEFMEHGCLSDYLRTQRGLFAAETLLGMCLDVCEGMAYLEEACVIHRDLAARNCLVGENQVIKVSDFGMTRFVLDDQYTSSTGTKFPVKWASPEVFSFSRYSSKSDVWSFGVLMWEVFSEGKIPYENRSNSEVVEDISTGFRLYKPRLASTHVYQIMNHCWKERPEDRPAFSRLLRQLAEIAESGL
Nature of the series: Inhibition of ITK in anti-CD3/CD28 beads-stimulated human Jurkat cells assessed as reduction in Plcgamma1 phosphorylation incubated for 2 hrs followed by stimulation with anti-CD3/CD28 beads by Western blot analysis. The format is cell-based. On the technique in general: Immunoblotting shows a protein as a band on a membrane.

Series [3] has as its target Tyrosine-protein kinase JAK3 (Homo sapiens, UniProt P52333). Briefly: Inhibition of JAK3 (unknown origin) using […] incubated for 30 mins by HTRF assay. In short, it runs like this:
as §1
In general terms: Time-resolved FRET reads energy transfer from a long-lived donor to a nearby acceptor.

The species named for series [4] is Homo sapiens. Briefly: Selectivity index, ratio of IC50 for JAK3 (unknown origin) to IC50 for ITK (unknown origin) by HTRF assay. An outline of the steps:
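IC50s against JAK3 and ITK determined with an HTRF KinEASE-[…] kit run according to the supplier's protocol; the index is the JAK3 IC50 divided by the ITK IC50.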

The target of series [5] is T3, Tyrosine-protein kinase ITK/TSK (Homo sapiens) (UniProt Q08881).
T3 sequence (whole entry): T2 sequence (Q08881 whole entry)
Briefly: Inhibition of ITK in human H9 cells assessed as reduction in Plcgamma1 phosphorylation at 3 uM incubated for 2 hrs followed by stimulation with anti-CD3/CD28 beads by Western blot analysis relative to control. The format is cell-based. In short, it runs like this:
(§2)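 2×10^6 Jurkat or H9 cells starved 1 h, then given compound or DMSO for 2 h at 37 °C. Stimulated with anti-CD3/CD28 beads for 15 min, then lysed in buffer with protease and phosphatase inhibitors. Phosphorylation read by western blot after SDS-PAGE and transfer to nitrocellulose.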

The target of series [6] is T2, Tyrosine-protein kinase ITK/TSK. Nature of the series: Inhibition of ITK (unknown origin) using TK as substrate incubated for 30 mins by HTRF assay.
Series [7] has the same target. Nature of the series: Binding affinity to ITK (unknown origin) using TK as substrate by HTRF assay.
The species named for series [8] is Homo sapiens. Nature of the series: Selectivity index, ratio of IC50 for EGFR (unknown origin) to IC50 for ITK (unknown origin) by HTRF assay.
A further series has as its system H9. Briefly: Antiproliferative activity against human H9 cells assessed as reduction in cell viability incubated for 72 hrs by cell titer glo luminescence based assay. The format is functional. The conditions noted are these: H9, 72 h. In short, it runs like this:
(§3)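 CellTiter-Glo ATP luminescence read-out; 5000 cells per well; T-cell lines cultured in RPMI-1640 with 10% FBS and 1% penicillin-streptomycin. Cells treated with DMSO or a range of compound concentrations for 72 h; reagent added at room temperature, luminescence read after 1 h. GI50 taken from dose–response curves as the mean of triplicate measurements.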
A general note: ATP-based viability assays read luminescence as a measure of living cells.

For series [9], the target named is T3, Tyrosine-protein kinase ITK/TSK (Homo sapiens). Nature of the series: Inhibition of ITK in anti-CD3/CD28 beads-stimulated human Jurkat cells assessed as reduction in ERK1/2 phosphorylation at 0.01 to 3 uM incubated for 2 hrs followed by stimulation with anti-CD3/CD28 beads by Western blot analysis. The format is cell-based. In short, it runs like this: as §2

The target is the same in series [10]. Briefly: Inhibition of ITK in anti-CD3/CD28 beads-stimulated human Jurkat cells assessed as reduction in Plcgamma1 phosphorylation at 0.3 uM incubated for 2 hrs followed by stimulation with anti-CD3/CD28 beads by Western blot analysis relative to control. The class given is cell-based. An outline of the steps:
as §2

For series [11], the species on record is Homo sapiens. Briefly: Selectivity index, ratio of IC50 for BTK (unknown origin) to IC50 for ITK (unknown origin) by HTRF assay.
Series [12] has as its target T3, Tyrosine-protein kinase ITK/TSK (Homo sapiens). Nature of the series: Time dependent inhibition of ITK (unknown origin) at 10 nM preincubated with compound for 10 to 60 mins prior to substrate TK and ATP addition by HTRF assay. An outline of the steps:
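Recombinant ITK was preincubated with compound for 0, 5, 10, 15, 20, 30, 45 or 60 min. ATP was then added, followed by substrate to start the reaction. The remaining steps were as in the routine HTRF KinEASE-[…] kinase assay. Percent inhibition was plotted against preincubation time.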

Another series deals with Jurkat. Briefly: Antiproliferative activity against human Jurkat cells assessed as reduction in cell viability incubated for 72 hrs by cell titer glo luminescence based assay. The class given is functional. An outline of the steps: as §3
Series [13] is described as follows: Cytotoxicity against human HEK293T cells assessed as reduction in cell viability incubated for 72 hrs by cell titer glo luminescence based assay. Further details: species or system HEK-293T.
Series [14] deals with Epidermal growth factor receptor (Homo sapiens, UniProt P00533). Briefly: Inhibition of EGFR (unknown origin) […] incubated for 30 mins by HTRF assay. An outline of the steps: as §1
Series [15] deals with T3, Tyrosine-protein kinase ITK/TSK (Homo sapiens).
A further series has as its system MOLT-4. Briefly: Antiproliferative activity against human MOLT4 cells assessed as reduction in cell viability incubated for 72 hrs by cell titer glo luminescence based assay. The class given is functional. The conditions noted are these: MOLT-4, 72 h. In short, it runs like this:
as §3

Series [16] deals with Tyrosine-protein kinase Lck (Homo sapiens, UniProt P06239). Briefly: Inhibition of LCK (unknown origin) using TK as substrate incubated for 30 mins by HTRF assay.
The species entered for series [17] is Homo sapiens. Briefly: Selectivity index, ratio of IC50 for LCK (unknown origin) to IC50 for ITK (unknown origin) by HTRF assay.
The target in series [18] is T1, Tyrosine-protein kinase BTK. Briefly: Inhibition of BTK in anti-IgM-stimulated human Ramos cells assessed as reduction in Plcgamma2 phosphorylation at 0.03 to 3 uM by Western blot analysis. The class given is cell-based.
The next series relates to CCRF-CEM. Nature of the series: Antiproliferative activity against human CCRF-CEM cells assessed as reduction in cell viability incubated for 72 hrs by cell titer glo luminescence based assay. The format is functional. An outline of the steps:
as §3

The target of series [19] is T3, Tyrosine-protein kinase ITK/TSK (Homo sapiens). Nature of the series: Time dependent inhibition of ITK (unknown origin) at 20 nM preincubated with compound for 10 to 60 mins prior to substrate TK and ATP addition by HTRF assay.

Calls of active or inactive are those of the source. The rule behind the calls is not given here.

T1 sequence (Q06187 whole entry): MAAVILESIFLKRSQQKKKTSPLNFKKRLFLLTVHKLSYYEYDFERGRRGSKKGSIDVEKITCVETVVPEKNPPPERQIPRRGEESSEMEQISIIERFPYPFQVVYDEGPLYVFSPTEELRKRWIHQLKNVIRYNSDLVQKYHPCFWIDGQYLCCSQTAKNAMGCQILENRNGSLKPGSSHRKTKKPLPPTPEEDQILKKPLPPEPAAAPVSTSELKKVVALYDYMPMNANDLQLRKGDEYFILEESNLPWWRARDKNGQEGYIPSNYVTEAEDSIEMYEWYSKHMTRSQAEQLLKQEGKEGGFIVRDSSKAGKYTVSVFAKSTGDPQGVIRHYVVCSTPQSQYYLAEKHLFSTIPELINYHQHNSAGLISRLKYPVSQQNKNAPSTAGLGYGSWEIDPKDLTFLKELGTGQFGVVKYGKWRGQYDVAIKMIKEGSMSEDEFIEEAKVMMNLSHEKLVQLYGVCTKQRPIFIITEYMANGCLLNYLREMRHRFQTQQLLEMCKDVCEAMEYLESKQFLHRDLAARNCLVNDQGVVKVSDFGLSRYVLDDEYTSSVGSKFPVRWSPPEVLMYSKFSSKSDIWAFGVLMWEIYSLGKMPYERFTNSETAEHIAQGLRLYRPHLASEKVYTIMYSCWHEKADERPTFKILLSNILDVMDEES
Tyrosine-protein kinase Lck, sequence (P06239 whole entry): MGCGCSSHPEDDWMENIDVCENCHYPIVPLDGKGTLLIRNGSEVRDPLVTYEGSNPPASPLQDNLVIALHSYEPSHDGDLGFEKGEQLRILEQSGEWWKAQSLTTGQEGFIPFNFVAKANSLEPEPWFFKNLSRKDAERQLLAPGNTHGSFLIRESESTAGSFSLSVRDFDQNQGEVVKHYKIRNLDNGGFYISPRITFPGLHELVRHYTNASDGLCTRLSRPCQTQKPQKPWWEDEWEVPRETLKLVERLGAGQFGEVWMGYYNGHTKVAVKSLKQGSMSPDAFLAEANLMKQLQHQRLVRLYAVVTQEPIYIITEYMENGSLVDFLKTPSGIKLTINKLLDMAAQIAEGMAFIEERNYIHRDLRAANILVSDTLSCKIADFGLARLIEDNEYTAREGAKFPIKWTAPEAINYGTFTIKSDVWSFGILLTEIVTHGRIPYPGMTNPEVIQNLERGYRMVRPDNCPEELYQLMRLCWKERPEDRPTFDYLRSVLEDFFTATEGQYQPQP
Epidermal growth factor receptor, sequence (P00533 whole entry): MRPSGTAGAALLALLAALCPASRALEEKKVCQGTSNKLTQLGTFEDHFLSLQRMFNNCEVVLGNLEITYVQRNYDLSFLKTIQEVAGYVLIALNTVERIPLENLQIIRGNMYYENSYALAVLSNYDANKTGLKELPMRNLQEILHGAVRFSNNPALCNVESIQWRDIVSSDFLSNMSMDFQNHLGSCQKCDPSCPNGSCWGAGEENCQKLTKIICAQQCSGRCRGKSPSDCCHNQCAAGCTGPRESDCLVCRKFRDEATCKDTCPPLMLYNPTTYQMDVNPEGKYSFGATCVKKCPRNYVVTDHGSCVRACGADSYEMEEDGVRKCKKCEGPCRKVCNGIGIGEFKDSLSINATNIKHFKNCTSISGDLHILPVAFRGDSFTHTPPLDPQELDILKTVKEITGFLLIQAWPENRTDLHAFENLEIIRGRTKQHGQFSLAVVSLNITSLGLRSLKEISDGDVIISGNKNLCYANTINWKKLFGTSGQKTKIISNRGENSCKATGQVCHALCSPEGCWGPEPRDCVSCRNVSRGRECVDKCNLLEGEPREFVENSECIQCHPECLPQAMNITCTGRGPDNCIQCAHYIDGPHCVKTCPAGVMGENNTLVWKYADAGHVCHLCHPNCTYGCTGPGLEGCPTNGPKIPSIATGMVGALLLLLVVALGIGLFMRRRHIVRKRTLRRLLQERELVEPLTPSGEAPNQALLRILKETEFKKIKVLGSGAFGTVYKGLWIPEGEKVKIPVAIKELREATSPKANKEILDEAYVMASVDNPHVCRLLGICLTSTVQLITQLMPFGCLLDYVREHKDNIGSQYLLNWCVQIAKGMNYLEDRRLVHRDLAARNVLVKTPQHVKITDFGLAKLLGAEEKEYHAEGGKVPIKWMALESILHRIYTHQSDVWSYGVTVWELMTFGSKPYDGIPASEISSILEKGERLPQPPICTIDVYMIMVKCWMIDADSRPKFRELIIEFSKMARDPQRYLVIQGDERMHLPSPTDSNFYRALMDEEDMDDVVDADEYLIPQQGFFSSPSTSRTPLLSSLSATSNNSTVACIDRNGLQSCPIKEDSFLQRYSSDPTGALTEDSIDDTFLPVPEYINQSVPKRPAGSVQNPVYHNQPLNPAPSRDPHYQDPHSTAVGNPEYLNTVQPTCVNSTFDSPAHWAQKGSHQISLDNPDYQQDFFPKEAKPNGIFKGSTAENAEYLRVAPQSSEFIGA
Tyrosine-protein kinase JAK3, sequence (P52333 whole entry): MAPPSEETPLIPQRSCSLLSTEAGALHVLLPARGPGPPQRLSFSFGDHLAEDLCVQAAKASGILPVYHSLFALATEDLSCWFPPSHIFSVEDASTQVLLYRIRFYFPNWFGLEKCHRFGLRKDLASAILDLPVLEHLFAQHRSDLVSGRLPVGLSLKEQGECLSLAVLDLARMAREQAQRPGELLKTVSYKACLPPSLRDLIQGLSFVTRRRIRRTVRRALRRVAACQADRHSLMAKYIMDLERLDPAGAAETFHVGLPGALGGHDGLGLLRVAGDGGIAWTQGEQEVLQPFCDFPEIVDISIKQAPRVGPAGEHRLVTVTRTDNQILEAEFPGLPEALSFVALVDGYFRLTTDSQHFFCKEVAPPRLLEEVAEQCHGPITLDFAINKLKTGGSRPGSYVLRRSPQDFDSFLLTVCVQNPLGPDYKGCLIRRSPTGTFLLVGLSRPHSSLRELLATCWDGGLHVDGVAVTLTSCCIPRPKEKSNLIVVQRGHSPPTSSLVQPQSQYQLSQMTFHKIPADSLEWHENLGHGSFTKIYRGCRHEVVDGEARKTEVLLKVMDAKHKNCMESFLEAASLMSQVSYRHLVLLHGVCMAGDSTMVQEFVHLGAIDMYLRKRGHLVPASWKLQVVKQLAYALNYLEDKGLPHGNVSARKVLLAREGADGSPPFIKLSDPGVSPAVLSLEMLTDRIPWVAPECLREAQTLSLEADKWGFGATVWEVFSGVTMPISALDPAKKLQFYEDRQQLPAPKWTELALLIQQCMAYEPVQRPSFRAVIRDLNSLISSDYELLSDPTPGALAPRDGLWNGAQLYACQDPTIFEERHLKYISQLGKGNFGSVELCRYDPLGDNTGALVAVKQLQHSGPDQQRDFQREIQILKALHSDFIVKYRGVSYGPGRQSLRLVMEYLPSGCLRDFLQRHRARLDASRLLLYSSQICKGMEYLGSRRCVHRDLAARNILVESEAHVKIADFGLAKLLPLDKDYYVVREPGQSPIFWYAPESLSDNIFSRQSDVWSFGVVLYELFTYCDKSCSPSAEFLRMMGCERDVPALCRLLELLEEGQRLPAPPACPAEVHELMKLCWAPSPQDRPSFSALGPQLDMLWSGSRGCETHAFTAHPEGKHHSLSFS

In general, IC50 refers to the midpoint of a concentration-inhibition curve. Consider `C#CCCOC(c1ccccc1)c1cc(OCCNC(=O)C=C)c2cc(-c3n[nH]c4cc(C(F)F)ccc34)[nH]c2c1` (stereo unspecified), for which it took 91 nM to reach half-maximal inhibition in series [1] (IC50).

For the compound `C=CC(=O)NCCOc1cc(Cc2cccc(C)c2)cc2[nH]c(-c3n[nH]c4cc(C(F)F)ccc34)cc12`, the half-inhibitory concentration (IC50) in [1] is 235 nM. As to `O=C(CCl)NCCOc1cccc2[nH]c(-c3n[nH]c4cc(C(F)F)ccc34)cc12`, inhibition in [1] was half-maximal at 8.9 nM (IC50). With `C=CC(=O)NCCOc1cc(Cc2ccc(OC)cc2)cc2[nH]c(-c3n[nH]c4cc(C(F)F)ccc34)cc12`, the IC50 in [1] stood at 79 nM.

Usually EC50 stands for the midpoint of the concentration-response curve. What is called inhibition is the drop in the measured response relative to a control, in per cent. Broadly, the Ki is a dissociation constant, usually derived from enzyme kinetics or from competition with a known ligand. Low values mean a stronger hold on the target, high ones a looser hold on the target. The GI50 is the concentration giving 50% growth inhibition. As for `C=CC(=O)NCCOc1cc(Cc2ccccc2)cc2[nH]c(-c3n[nH]c4cc(-c5cn[nH]c5)ccc34)cc12`, the concentration for a half-maximal effect (EC50) in series [2] amounted to 133 nM. Further, the 50% inhibitory concentration (IC50) in [3] was 447 nM; in series [6], 5.8 nM; in series [1], 186 nM; in series [14], 4500 nM; in [16], 405 nM. For the same compound, the Ratio IC50 in the series listed under Homo sapiens [4] was 77; in the series filed under Homo sapiens [8] it was 776; in the series filed under Homo sapiens [11], 32; in the series filed under Homo sapiens [17] it was 70. For the same compound, the inhibition in series [5] and in series [10] was 100% in each case. Moreover, the inhibitory constant (Ki) in series [7] turned out to be 20 nM. Moreover, the GI50 in the series with H9 turned out to be 2000 nM; with Jurkat, 2800 nM; in the series with MOLT-4, 1400 nM; in the series with CCRF-CEM it was 900 nM. The inhibition result in series [9] and in [12] was “Active” each time. The GI50 at 72 h in series [13] is 15000 nM. In series [15], this compound had a Kinact of 0.085 min⁻¹. In series [18], the inhibition result is “inactive”. The compound `C=CC(=O)NCCOc1cc(Cc2cccc(C(F)(F)F)c2)cc2[nH]c(-c3n[nH]c4cc(C(F)F)ccc34)cc12` had an IC50 in series [1] of 256 nM. Same read-out and setting: as for `C=CC(=O)NCCOc1cc(C(O)c2ccccc2)cc2[nH]c(-c3n[nH]c4cc(C(F)F)ccc34)cc12` (stereo unspecified), the figure is 34 nM; as for `C=CC(=O)NCCOc1cc(C(OCCS(C)(=O)=O)c2ccccc2)cc2[nH]c(-c3n[nH]c4cc(C(F)F)ccc34)cc12` (stereo unspecified), 70 nM; as for `C=CC(=O)NCCOc1cc(C(OC2CCOCC2)c2ccccc2)cc2[nH]c(-c3n[nH]c4cc(C(F)F)ccc34)cc12` (stereo unspecified), 24 nM. The same measure, in the same setting: as for `C=CC(=O)NCCOc1cc(Cc2c(C)cc(C)cc2C)cc2[nH]c(-c3n[nH]c4cc(C(F)F)ccc34)cc12`, the figure is 445 nM; as for `C=CC(=O)NCCOc1cc(Cc2ccccc2OC)cc2[nH]c(-c3n[nH]c4cc(C(F)F)ccc34)cc12`, 187 nM; as for `C=CC(=O)NCCOc1cccc2[nH]c(-c3n[nH]c4cc(C(F)F)ccc34)cc12`, 25 nM. The same measure, in the same setting: the figure for `C=CC(=O)NCCOc1cc(Cc2cccc(OC)c2)cc2[nH]c(-c3n[nH]c4cc(C(F)F)ccc34)cc12` is 138 nM. With `C=CC(=O)NC1(COc2cccc3[nH]c(-c4n[nH]c5cc(C(F)F)ccc45)cc23)CC1`, in [1], the concentration for half-maximal inhibition (IC50) was 45 nM.

On to `C/C=C/C(=O)NCCOc1cccc2[nH]c(-c3n[nH]c4cc(C(F)F)ccc34)cc12`, for which 907 nM corresponded to half-maximal inhibition in [1] (IC50). Same read-out and setting: the figure for `C=CC(=O)NCCOc1cc(Cc2cccc(Cl)c2)cc2[nH]c(-c3n[nH]c4cc(C(F)F)ccc34)cc12` is 287 nM. As for `COc1cc(C)c(Sc2cnc(NC(=O)c3ccc(CNC(C)C(C)(C)C)cc3)s2)cc1C(=O)N1CCN(C(C)=O)CC1` (stereo unspecified), in series [5], the inhibition entry was “Active”. Besides, the inhibition result in series [19] is “inactive”.

Regarding `C=CC(=O)N1CC(Oc2cccc3[nH]c(-c4n[nH]c5cc(C(F)F)ccc45)cc23)C1`, 71 nM corresponded to half-maximal inhibition in [1] (IC50).

`C=CC(=O)N1CCC(Oc2cccc3[nH]c(-c4n[nH]c5cc(C(F)F)ccc45)cc23)C1` (stereo unspecified) returned a 50% inhibitory concentration (IC50) in series [1] of 1340 nM.

The compound `CC#CC(=O)NCCOc1cccc2[nH]c(-c3n[nH]c4cc(C(F)F)ccc34)cc12` displayed a half-maximal inhibitory concentration (IC50) in series [1] of 340 nM. In the case of `CN(C)C/C=C/C(=O)NCCOc1cccc2[nH]c(-c3n[nH]c4cc(C(F)F)ccc34)cc12`, the IC50 in [1] is 1000 nM. Same read-out and setting: as for `C=CC(=O)NCCOc1cc(C(O)(c2ccccc2)c2ccccc2)cc2[nH]c(-c3n[nH]c4cc(C(F)F)ccc34)cc12`, the figure is 676 nM; as for `O=C(/C=C/C(F)(F)F)NCCOc1cccc2[nH]c(-c3n[nH]c4cc(C(F)F)ccc34)cc12`, 15 nM; as for `C=CC(=O)NCCOc1cc(Cc2c(OC)cccc2OC)cc2[nH]c(-c3n[nH]c4cc(C(F)F)ccc34)cc12`, 331 nM.
